Reference: ChEMBL document CHEMBL1138022, “Structurally simplified macrolactone analogues of halichondrin B” (Bioorg Med Chem Lett, 2004)
Each block holds one molecule with its values, some of them ahead of it.

Columns and labels:
DLD-1 = assay: In vitro inhibitory concentration required to inhibit the growth of DLD-1 cells under continuous exposure conditions for 3-4 days; format: functional, cell-based; details: Homo sapiens
Outline: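 Human colon cancer DLD-1 cells were exposed to compound continuously for 3–4 days and growth inhibition was measured. IC50 is given ± SEM, with n the number of experiments.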

U-937 = assay: In vitro inhibitory concentration required to inhibit the growth of U937 cells was determined by mitotic block reversibility assay; format: functional; details: Homo sapiens
Outline: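 Reversibility assay in human histiocytic lymphoma U937 cells. After drug washout, flow cytometry scored whether a complete mitotic block was still maintained 10 h later.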

P388 = assay: Fold resistance calculated as the inhibition concentration ratio between retrovirally transformed P388/VMDRC.04 and parental P388 cells; format: functional
Outline: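 P-glycoprotein-mediated efflux assessed in murine P388/VMDRC.04, a retrovirally transformed multidrug-resistant subline of P388/S leukemia cells, alongside parental P388 cells. Growth inhibition IC50 was measured in each line. Fold resistance is the IC50 ratio of P388/VMDRC.04 to parental P388.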

Compound: C=C1C[C@@H]2CC[C@@]34C[C@@H]5O[C@@H]6C(O[C@H]7CC[C@H](CC(=O)O[C@@H]8[C@@H](OC)[C@H](C[C@@H](O)CO)O[C@H]8C[C@H]8O[C@@H](CC[C@@H]1O2)C[C@@H](C)C8=C)O[C@@H]7[C@@H]6O3)[C@H]5O4
- IC50 (DLD-1): 1.4 nM
- IC99 (U-937): 0.03 µM
- FR (P388): 8.8

- IC50 (DLD-1): 220 nM
Compound: C=C1C[C@@H]2CC[C@@]34C[C@@H]5O[C@@H]6C(O[C@H]7CC[C@H](CC(=O)O[C@@H]8[C@H](OC)[C@H](CC(O)CO)O[C@H]8C[C@H]8O[C@@H](CC[C@@H]1O2)C[C@@H](C)C8=C)O[C@@H]7[C@@H]6O3)[C@H]5O4 (some centres undefined)

Compound: C=C1C[C@@H]2CC[C@@]34C[C@@H]5O[C@@H]6C(O[C@H]7CC[C@H](CC(=O)O[C@@H]8[C@@H](OC)[C@@H](O)[C@@H](CC(O)CO)O[C@H]8C[C@H]8O[C@@H](CC[C@@H]1O2)C[C@@H](C)C8=C)O[C@@H]7[C@@H]6O3)[C@H]5O4 (some centres undefined)
- IC50 (DLD-1): 12 nM
- IC99 (U-937): 0.065 µM
- FR (P388): 20

Compound: C=C1C[C@@H]2CC[C@@]34C[C@@H]5O[C@@H]6C(O[C@H]7CC[C@H](CC(=O)O[C@@H]8[C@@H](OC)[C@@H](O)[C@H](CCO)O[C@H]8C[C@H]8O[C@@H](CC[C@@H]1O2)C[C@@H](C)C8=C)O[C@@H]7[C@@H]6O3)[C@H]5O4
- IC50 (DLD-1): 1.8 nM
- IC99 (U-937): 0.1 µM
- FR (P388): 12

- IC50 (DLD-1): > 1000 nM
Compound: C=C1C[C@@H]2CC[C@@]34C[C@@H]5O[C@@H]6C(O[C@H]7CC[C@H](CC(=O)O[C@H]8[C@@H](OC)[C@H](CC(O)CO)O[C@H]8C[C@H]8O[C@@H](CC[C@@H]1O2)C[C@@H](C)C8=C)O[C@@H]7[C@@H]6O3)[C@H]5O4 (some centres undefined)

Compound: C=C1C[C@@H]2CC[C@@]34C[C@@H]5O[C@@H]6C(O[C@H]7CC[C@H](CC(=O)O[C@@H]8[C@@H](OC)[C@H](O)[C@H](CO)O[C@H]8C[C@H]8O[C@@H](CC[C@@H]1O2)C[C@@H](C)C8=C)O[C@@H]7[C@@H]6O3)[C@H]5O4
- IC50 (DLD-1): 2.6 nM
- IC99 (U-937): 0.3 µM
- FR (P388): 8.5

Compound: C=C1C[C@@H]2CC[C@@]34C[C@@H]5O[C@@H]6C(O[C@H]7CC[C@H](CC(=O)O[C@@H]8[C@@H](OC)[C@H](C[C@@H](O)CC(O)CO)O[C@H]8C[C@H]8O[C@@H](CC[C@@H]1O2)C[C@@H](C)C8=C)O[C@@H]7[C@@H]6O3)[C@H]5O4 (some centres undefined)
- IC50 (DLD-1): 1.9 nM
- IC99 (U-937): 0.03 µM
- FR (P388): 15

Compound: C=C1C[C@@H]2CC[C@@]34C[C@@H]5O[C@@H]6C(O[C@H]7CC[C@H](CC(=O)O[C@H]8C(CC9OC(CCC1O2)C[C@@H](C)C9=C)O[C@H]1C[C@H]2O[C@@]9(C[C@@H]%10O[C@]%11(C[C@H](C)[C@@H]%12O[C@H]([C@@H](O)C[C@@H](O)CO)C[C@@H]%12O%11)C[C@H](C)[C@@H]%10O9)C[C@H]2O[C@H]1[C@@H]8C)O[C@@H]7[C@@H]6O3)[C@H]5O4 (some centres undefined)
- IC50 (DLD-1): 0.74 nM
- IC99 (U-937): 0.025 µM
- FR (P388): 2.8

Compound: C=C1C[C@@H]2CC[C@@]34C[C@@H]5O[C@@H]6C(O[C@H]7CC[C@H](CC(=O)O[C@@H]8[C@@H](OC)[C@@H](O)[C@H](CC(O)CO)O[C@H]8C[C@H]8O[C@@H](CC[C@@H]1O2)C[C@@H](C)C8=C)O[C@@H]7[C@@H]6O3)[C@H]5O4 (some centres undefined)
- IC50 (DLD-1): 19 nM
- IC99 (U-937): 0.053 µM
- FR (P388): 23

Compound: C=C1C[C@@H]2CC[C@@]34C[C@@H]5O[C@@H]6C(O[C@H]7CC[C@H](CC(=O)O[C@@H]8[C@@H](OC)[C@@H]9OC(C)(C)OC[C@@H]9O[C@H]8C[C@H]8O[C@@H](CC[C@@H]1O2)C[C@@H](C)C8=C)O[C@@H]7[C@@H]6O3)[C@H]5O4
- IC50 (DLD-1): 11 nM
- IC99 (U-937): > 1 µM
- FR (P388): 1.7

Compound: C=C1C[C@@H]2CC[C@@]34C[C@@H]5O[C@@H]6C(O[C@H]7CC[C@H](CC(=O)O[C@@H]8[C@@H](OC)[C@H](CCC(=O)C(F)(F)F)O[C@H]8C[C@H]8O[C@@H](CC[C@@H]1O2)C[C@@H](C)C8=C)O[C@@H]7[C@@H]6O3)[C@H]5O4
- IC50 (DLD-1): 0.67 nM
- IC99 (U-937): 0.03 µM
- FR (P388): 4.5

- IC50 (DLD-1): > 1000 nM
Compound: C=C1C[C@@H]2CC[C@@]34C[C@@H]5O[C@@H]6C(O[C@H]7CC[C@H](CC(=O)O[C@@H]8[C@@H](OC)[C@H](CO)O[C@@H]8C[C@H]8O[C@@H](CC[C@@H]1O2)C[C@@H](C)C8=C)O[C@@H]7[C@@H]6O3)[C@H]5O4

Compound: C=C1C[C@@H]2CC[C@@]34C[C@@H]5O[C@@H]6C(O[C@H]7CC[C@H](CC(=O)O[C@@H]8[C@@H](OC)[C@H](O)[C@H](CCO)O[C@H]8C[C@H]8O[C@@H](CC[C@@H]1O2)C[C@@H](C)C8=C)O[C@@H]7[C@@H]6O3)[C@H]5O4
- IC50 (DLD-1): 1.8 nM
- IC99 (U-937): 0.3 µM
- FR (P388): 10

Compound: C=C1C2C[C@@H]3O[C@@H](C[C@H](O)CO)[C@H](OC)[C@H]3OC(=O)C[C@H]3CC[C@@H]4OC5[C@H]6O[C@H]7C[C@](CC[C@H]8CC(=C)[C@H](CC[C@@H](C[C@H]1C)O2)O8)(OC6[C@H]4O3)O[C@H]57
- IC50 (DLD-1): 6.4 nM
- IC99 (U-937): 0.1 µM
- FR (P388): 8.2

Compound: C=C1C[C@@H]2CC[C@@]34C[C@@H]5O[C@@H]6C(O[C@H]7CC[C@H](CC(=O)O[C@@H]8[C@@H](OC)[C@@H](O)[C@H](CO)O[C@H]8C[C@H]8O[C@@H](CC[C@@H]1O2)C[C@@H](C)C8=C)O[C@@H]7[C@@H]6O3)[C@H]5O4
- IC50 (DLD-1): 2 nM
- IC99 (U-937): 0.065 µM
- FR (P388): 13

- IC50 (DLD-1): > 1000 nM
Compound: C=C1C[C@@H]2CC[C@@]34C[C@@H]5O[C@@H]6C(O[C@H]7CC[C@H](CC(=O)O[C@@H]8[C@@H](OC)[C@@H](O)CO[C@H]8C[C@H]8O[C@@H](CC[C@@H]1O2)C[C@@H](C)C8=C)O[C@@H]7[C@@H]6O3)[C@H]5O4

- IC50 (DLD-1): 490 nM
Compound: C=C1C[C@@H]2CC[C@@]34C[C@@H]5O[C@@H]6C(O[C@H]7CC[C@H](CC(=O)O[C@@H]8[C@@H](OCC)[C@@H](O)[C@H](CC(O)CO)O[C@H]8C[C@H]8O[C@@H](CC[C@@H]1O2)C[C@@H](C)C8=C)O[C@@H]7[C@@H]6O3)[C@H]5O4 (some centres undefined)

Compound: C=C1C[C@@H]2CC[C@@]34C[C@@H]5O[C@@H]6C(O[C@H]7CC[C@H](CC(=O)O[C@@H]8[C@@H](OC)[C@H](CO)O[C@H]8C[C@H]8O[C@@H](CC[C@@H]1O2)C[C@@H](C)C8=C)O[C@@H]7[C@@H]6O3)[C@H]5O4
- IC50 (DLD-1): 1 nM
- IC99 (U-937): 0.1 µM
- FR (P388): 2.8
